# NadD inh: NadD (S. aureus) enzyme inhibition; purified NadD enzyme, colorimetric absorbance read-out; inhibition, % at 20 µM; actives 0.78% (n = 360,000); AID 602399; in the data active = inhibition above about 26%
# UCH37 inh: human UCH37 deubiquitinating enzyme inhibition; Q9Y5K5; purified proteasome/UCH37, Ub-AMC cleavage fluorescence; inhibition, % (concentration not given with the values); actives 0.33% (n = 330,000); AID 588478;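 active = mean inhibition over replicate wells above about 20%, limit read from the data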
#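 Signal – fluorescence, ex 355 nm, em 460 nm · System – Proteasome-bound UCH37 · Input – 0.15 nM proteasome as dispensed · Timing – 30 min preincubation with enzyme, 25 min cleavage at room temperature · Read-out basis – percent inhibition of cleavage signal versus uninhibited and no-proteasome wells · Medium – Tris-HCl pH 7.4 with ATP-MgCl2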
# SENP1 inh: inhibitors of human SENP1 SUMO protease catalytic domain. Q9P0U3. recombinant SENP1 catalytic domain, CyPet-SUMO1-YPet FRET cleavage. inhibition, % at 10 µM. actives 0.21% (n = 360,000). AID 624204;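 active = inhibition at least 30% at 10 µM, raw YFP signal under a set limit, fluorescence ratio 0.5 to 1.5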
# Target sequence (Q9P0U3 419-644 limits assumed): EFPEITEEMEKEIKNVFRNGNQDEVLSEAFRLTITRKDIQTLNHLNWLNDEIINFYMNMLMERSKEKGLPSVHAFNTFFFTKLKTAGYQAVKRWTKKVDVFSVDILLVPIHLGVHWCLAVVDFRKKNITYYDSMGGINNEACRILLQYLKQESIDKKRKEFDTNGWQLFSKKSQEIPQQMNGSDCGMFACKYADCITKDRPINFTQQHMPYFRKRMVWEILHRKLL
#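 Test system: recombinant human SENP1 catalytic domain, His6-tagged / Medium: pH 8 Tris buffer with EDTA, NaCl, BME, BSA, NP40, catalase / Also added: SUMO1 FRET substrate flanked by Cypet and Ypet, 25 nM / Times: 50 min reaction at room temperature / Signal: FRET, CFP and YFP emission / Control set: no-enzyme low control and enzyme-plus-DMSO high control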
# ATG4B inhibitor: ATG4B (human) cysteine protease inhibition | inhibition, % at 8.33 µM | AID 504462 | actives 0.51% (n = 340,000) | Q9Y4P1 | ATG4B cleavage of LC3-PLA2, NBD-HPC fluorescence, 1 h; in the data active = inhibition above about 40%
# Target sequence (Q9Y4P1 whole entry, looked up): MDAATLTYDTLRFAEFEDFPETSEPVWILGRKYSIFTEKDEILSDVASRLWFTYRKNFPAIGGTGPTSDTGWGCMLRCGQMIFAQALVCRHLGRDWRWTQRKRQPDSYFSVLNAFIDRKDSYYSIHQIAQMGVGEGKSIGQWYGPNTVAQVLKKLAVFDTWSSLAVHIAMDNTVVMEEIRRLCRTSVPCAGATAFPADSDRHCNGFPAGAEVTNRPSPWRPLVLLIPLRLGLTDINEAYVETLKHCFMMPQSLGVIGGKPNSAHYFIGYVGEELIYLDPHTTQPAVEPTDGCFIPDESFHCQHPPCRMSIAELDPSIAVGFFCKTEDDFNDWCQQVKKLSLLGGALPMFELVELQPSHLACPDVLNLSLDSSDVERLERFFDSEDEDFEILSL
# NR3A LBD binder: NR3A (human) ligand-binding domain modulation. Tm shift relative to glycine control, % at 25 µM. AID 1259313. actives 2.5% (n = 340,000). NR3A LBD differential scanning fluorimetry, Tm shift; 0% = protein alone, 100% = glycine-bound protein;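 active = melting temperature shift of at least 10% of the positive control shift, at one fixed dose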
# A number is an active result; – = inactive; · = no result given. A selection: hits, their analogues and other compounds. The true share with any hit is near 3.6%.
SMILES,NadD inh,UCH37 inh,SENP1 inh,ATG4B inhibitor,NR3A LBD binder
CCc1ccc(NC(=O)COC(=O)/C(=C/c2ccccc2OC)c2ccccc2)cc1,–,–,–,–,23.0
O=C(Nc1nc2ccccc2s1)C1CCCO1 (stereo not given),–,–,–,–,–
COc1ccc2cc3cc(C(=O)Nc4ccc5c(c4)OCO5)oc3nc2c1,–,–,–,–,26
Fc1ccccc1Nc1ncnc2c1nnn2Cc1ccccc1,–,–,–,–,–
O=S(=O)(c1ccccc1)N(c1ccccc1)S(=O)(=O)c1ccccc1,–,·,–,–,11.2
O=C(Nc1cccc(Cl)c1)OCc1cn(-c2ccc(Cl)cc2)nn1,–,–,–,–,–
CN1CCN(N=Cc2c3ccccc3c(Cl)c3ccccc23)CC1,·,–,·,·,·
COc1cccc(NC(=O)Cn2nnc(C(=O)Nc3cc(Cl)ccc3OC)c2N)c1,–,–,–,–,25
Nc1nonc1NN=Cc1ccccc1,·,–,·,·,·
COc1ccc(NC(=O)COC(=O)c2ccccc2SCC(=O)N2CCCC2)cc1,–,–,–,–,19.5
Cc1[nH]c2c(C)cccc2c1CCNS(=O)(=O)c1cccc([N+](=O)[O-])c1,–,–,–,–,30.2
CN(C)C=Nc1nc(Sc2ccc(C(F)(F)F)cc2[N+](=O)[O-])n[nH]1,·,–,·,·,·
O=C(Cc1ccccc1)N/N=C/c1cc(Br)cc(Br)c1O,–,·,–,–,12
Cc1cnc(C(=O)OCC(=O)Nc2ccc(Br)c(C)c2)cn1,–,–,–,–,12
O=c1[nH]c2ccccc2nc1-c1nnnn1C1CCCC1,–,·,–,·,·
Cc1ccc(Nc2ccc([N+](=O)[O-])cn2)cc1Cl,–,–,–,–,14
CCOc1cc(S(=O)(=O)Nc2cc(C)cc(C)c2)ccc1Cl,–,–,–,–,11.0
COc1cccc(C=NNC(=O)NC23CC4CC(CC(C4)C2)C3)c1O,·,–,·,·,·
C=CCN1C(=O)C(O)(CC(=O)c2ccc(-n3cccc3)cc2)c2ccccc21 (stereo not given),27,–,–,–,–
O=CN/C=C/c1cccc(O)c1,–,·,–,–,14
COc1ccc(C(=O)Nc2ccc3[nH]ncc3c2)cc1,–,–,–,–,12
CCCCOc1ccc(-c2nnn(CC(=O)NCCc3c[nH]c4ccccc34)n2)cc1,–,–,–,–,17
O=C(CCNC(=O)c1ccccc1Cl)NN=Cc1ccc(O)cc1,·,–,·,·,·
O=c1[nH]cnc2c1sc1nc(-c3ccccc3)c3c(c12)CCCC3,–,–,–,–,–
O=C(COC(=O)CCN1C(=O)/C(=C\C=C\c2ccccc2)SC1=S)Nc1ccc(Br)cc1,–,·,–,–,10.1
SMILES,NadD inh,UCH37 inh,SENP1 inh,ATG4B inhibitor,NR3A LBD binder
CCc1cc(-c2n[nH]c(C)c2Oc2ccc(C(C)C)cc2)c(O)cc1O,–,–,–,–,32
O=C(Nc1ccc(S(=O)(=O)N2CCOCC2)cc1)c1ccc(F)cc1,–,–,–,–,37.9
Cc1cccc(NN=Cc2ccccc2O)c1,·,–,·,·,·
Cc1ccc(C(=O)CCC(=O)NCc2ccccc2)cc1,–,–,–,–,51.1
COc1cc(C=NN(C)C2=NS(=O)(=O)c3ccccc32)cc(OC)c1OC,·,–,·,·,·
O=C(COc1ccc(/C=N/NC(=O)c2ccccc2Br)cc1)Nc1ccccc1,–,·,–,–,–
CCC(C)(C)NC(=O)C(NS(=O)(=O)c1cccs1)c1ccccc1 (stereo not given),–,–,–,–,31
NC(=O)COc1ccc(C=NNC(=O)CC(=O)NCCc2ccccc2)cc1,·,–,·,·,·
Cc1ccc(-c2cc3nc(-c4ccccc4)cc(N)n3n2)cc1,–,–,–,–,13
O=C(Nc1ccc(Cl)cc1)c1nc[nH]c1C(=O)NCc1ccccc1,–,–,–,–,24.4
NC(=NOC(=O)c1ccncc1)c1cccc([N+](=O)[O-])c1,·,–,·,·,·
C/C(=N/NC(=O)c1cc(-c2cccc([N+](=O)[O-])c2)n[nH]1)c1cccc(O)c1,–,·,–,–,10
COc1ccc(-n2c(SCC(=O)N3CCOCC3)nc(O)c(Cc3ccccc3)c2=O)cc1,–,30.0,–,–,–
O=C(COc1ccc(/C=N/NC(=O)c2ccccc2O)cc1)Nc1ccccc1,–,·,–,–,16
Cc1ccc(C=NNC(=O)c2csc3c2CCCC3)cc1,·,–,·,·,·
CCNC(=S)NCc1ccc(F)cc1,–,–,–,–,–
Cn1cccc1-c1nc2ccc(NC(=O)c3ccccc3)cc2[nH]1,–,–,–,–,–
O=C(Nc1ccc2ncccc2c1)Nc1ccc2ncccc2c1,–,·,–,–,33
Nc1nonc1-n1nnc(C(=O)NN=Cc2ccc(Cl)cc2Cl)c1CN1CCOCC1,·,–,·,·,·
Cc1ccc(-c2cc(O)cc3sc(=O)oc23)cc1C,–,–,–,–,10.4
O=C(/C=C/c1cccs1)c1cc(Cl)ccc1O,–,–,–,–,–
O=C(NCc1nc(-c2ccc(C(F)(F)F)cc2)no1)Nc1ccc(F)cc1F,–,–,–,–,–
CC(=NOC(=O)c1cccc(C(F)(F)F)c1)c1sc(-c2ccccc2)nc1C,·,–,·,·,·
Cc1ccc(NC(=S)Nc2cc(-c3ccccc3)[nH]n2)cc1Cl,–,·,–,–,24
COc1ccc(C=NNc2nc(Nc3ccccc3)nc(N3CCCC3)n2)cc1[N+](=O)[O-],·,–,·,·,·
COc1ccc(C(=O)NN=Cc2sc(N3CCOCC3)nc2-c2ccccc2)cc1OC,·,–,·,·,·
CCOC(=O)c1c(NC(=O)C(C)OC(=O)c2ccc(NC(=O)CC#N)cc2)sc2c1CCCC2 (stereo not given),–,–,–,–,12.1
Clc1ccc2c(N/N=C/c3cccc(Br)c3)ccnc2c1,–,·,–,–,15
COc1ccc(NS(=O)(=O)c2cc(C(=O)N3CCN(C(C)=O)CC3)ccc2Cl)cc1,–,–,–,–,–
O=C(NN=Cc1ccc2c(c1)OCO2)c1ccc(Br)o1,·,–,·,·,·
